Assay results taken from ChEMBL document CHEMBL1156274, “Potent arylsulfonamide inhibitors of tumor necrosis factor-alpha converting enzyme able to reduce activated leukocyte cell adhesion molecule shedding in cancer cell models” (J Med Chem, 2010).

What was measured:
[1] = molecular target: T1, Disintegrin and metalloproteinase domain-containing protein 17 (Homo sapiens, UniProt P78536); test: Inhibition of human recombinant ADAM17 by fluorometric assay
[2] = molecular target: T1, Disintegrin and metalloproteinase domain-containing protein 17; conditions: for inhibition: A2774, at 10 µM
[3] = molecular target: T2, Interstitial collagenase (Homo sapiens, UniProt P03956); test: Inhibition of MMP1 by fluorometric assay
T2 sequence (P03956 whole entry): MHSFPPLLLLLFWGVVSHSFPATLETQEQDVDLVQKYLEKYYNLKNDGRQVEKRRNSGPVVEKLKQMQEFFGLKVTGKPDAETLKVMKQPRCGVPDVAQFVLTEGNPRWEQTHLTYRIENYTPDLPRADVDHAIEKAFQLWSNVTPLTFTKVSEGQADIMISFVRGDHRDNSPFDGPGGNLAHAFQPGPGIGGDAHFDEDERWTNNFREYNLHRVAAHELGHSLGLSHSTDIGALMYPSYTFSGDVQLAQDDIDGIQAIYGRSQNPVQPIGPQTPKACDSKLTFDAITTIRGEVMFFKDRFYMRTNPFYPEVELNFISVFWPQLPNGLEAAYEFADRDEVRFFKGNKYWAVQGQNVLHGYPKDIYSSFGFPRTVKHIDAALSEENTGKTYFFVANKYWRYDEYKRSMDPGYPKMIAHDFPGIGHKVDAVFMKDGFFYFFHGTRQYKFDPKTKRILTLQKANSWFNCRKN

[4] = molecular target: 72 kDa type IV collagenase (Homo sapiens, UniProt P08253)
[5] = molecular target: Matrix metalloproteinase-14 (Homo sapiens, UniProt P50281); test: Inhibition of human recombinant MMP14 by fluorometric assay
Outline: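 Fluorogenic substrate Mca-Lys-Pro-Leu-Gly-Leu-Dap(Dnp)-Ala-Arg-NH2 (2 μM final). Enzymes: APMA-activated (2 mM, 2 h, 37 °C) pro-MMP-1 at 2.0 nM; MMP-14 catalytic domain at 1.0 nM. Each enzyme preincubated 4 h at 25 °C with seven inhibitor concentrations in Tris 50 mM pH 7.5, NaCl, CaCl2, Brij-35, 1% DMSO. Fluorescence (ex 325/em 395 nm) read every 15 s for 20 min.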

[6] = molecular target: Matrix metalloproteinase-9 (Homo sapiens, UniProt P14780); test: Inhibition of MMP9 by fluorometric assay
[7] = molecular target: T3, Disintegrin and metalloproteinase domain-containing protein 10 (Homo sapiens, UniProt O14672); test: Inhibition of human recombinant ADAM10 by fluorometric assay
T3 sequence (O14672 whole entry): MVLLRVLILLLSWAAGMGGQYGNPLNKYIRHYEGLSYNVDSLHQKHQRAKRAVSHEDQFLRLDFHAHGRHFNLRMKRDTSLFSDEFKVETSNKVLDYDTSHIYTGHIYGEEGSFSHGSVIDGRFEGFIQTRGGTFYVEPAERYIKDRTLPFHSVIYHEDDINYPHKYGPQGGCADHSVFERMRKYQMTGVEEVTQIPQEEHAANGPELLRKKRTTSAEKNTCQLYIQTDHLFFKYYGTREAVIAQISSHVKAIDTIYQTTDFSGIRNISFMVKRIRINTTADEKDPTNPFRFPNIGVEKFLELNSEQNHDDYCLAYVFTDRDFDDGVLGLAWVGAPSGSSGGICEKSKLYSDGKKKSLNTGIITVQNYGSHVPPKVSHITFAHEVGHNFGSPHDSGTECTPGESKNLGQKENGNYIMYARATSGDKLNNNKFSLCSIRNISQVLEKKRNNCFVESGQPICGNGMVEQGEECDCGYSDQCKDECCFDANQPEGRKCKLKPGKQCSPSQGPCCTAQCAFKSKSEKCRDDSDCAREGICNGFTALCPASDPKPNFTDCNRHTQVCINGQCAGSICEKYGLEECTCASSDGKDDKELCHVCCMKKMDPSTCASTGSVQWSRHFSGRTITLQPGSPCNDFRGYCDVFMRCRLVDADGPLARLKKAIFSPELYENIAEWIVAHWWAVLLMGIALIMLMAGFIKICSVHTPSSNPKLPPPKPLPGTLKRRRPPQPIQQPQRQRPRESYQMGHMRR
Outline: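 Recombinant human ADAM-10 (20 nM) preincubated with seven inhibitor concentrations for 1 h at 37 °C in Tris 25 mM, ZnCl2 25 μM, Brij-35 0.005%, pH 9. Fluorogenic substrate Mca-Lys-Pro-Leu-Gly-Leu-Dap(Dnp)-Ala-Arg-NH2 at 10 μM final. Fluorescence (ex 325/em 395 nm) monitored every 15 s for 20 min. IC50 from initial velocities versus inhibitor-free control; mean of three independent experiments in duplicate.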

[8] = molecular target: T1, Disintegrin and metalloproteinase domain-containing protein 17; test: Inhibition of ADAM17 in human GI-CA-N cells assessed as inhibition of pervanadate-induced sALCAM release by ELISA; type: cell-based
[9] = molecular target: T1, Disintegrin and metalloproteinase domain-containing protein 17; test: Inhibition of ADAM17 in human A2774 cells assessed as inhibition of pervanadate-induced sALCAM release by ELISA; type: cell-based
[10] = system: SK-OV-3; test: Cytotoxicity against human SKOV3 cells after 72 hrs by MTT assay; type: cell-based; conditions: sk-ov-3, 72 h
Outline: (§1)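 Cell lines grown in RPMI 1640 with 10% heat-inactivated FCS, 2 mM glutamine and penicillin-streptomycin at 37 °C, 5% CO2. Seeded at 2 × 10^3 cells/well and exposed to a range of inhibitor concentrations (DMSO stocks) for 24, 48 or 72 h at 37 °C. MTT added for 4 h, formazan dissolved in DMSO, absorbance read at 540 nm; mean of triplicates.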

[11] = molecular target: T1, Disintegrin and metalloproteinase domain-containing protein 17; test: Inhibition of ADAM17 in human A2774 cells assessed as inhibition of constitutive sALCAM release by ELISA; type: cell-based
[12] = system: MCF7; test: Cytotoxicity against human MCF7 cells after 72 hrs by MTT assay; type: cell-based; conditions: mcf7, 72 h; outline: as §1
[13] = molecular target: T1, Disintegrin and metalloproteinase domain-containing protein 17; test: Inhibition of ADAM17 in human MDA-MB-468 cells assessed as inhibition of pervanadate-induced sALCAM release by ELISA; type: cell-based
[14] = molecular target: T1, Disintegrin and metalloproteinase domain-containing protein 17; test: Inhibition of ADAM17 in human SKOV3 cells assessed as inhibition of EGF-induced sALCAM release by ELISA; type: cell-based, SK-OV-3
[15] = molecular target: T1, Disintegrin and metalloproteinase domain-containing protein 17; test: Inhibition of ADAM17 in human MDA-MB-468 cells assessed as inhibition of constitutive sALCAM release by ELISA; type: cell-based
[16] = molecular target: T1, Disintegrin and metalloproteinase domain-containing protein 17; test: Inhibition of ADAM17 in human MCF7 cells assessed as inhibition of pervanadate-induced sALCAM release by ELISA; type: cell-based
[17] = Cytotoxicity against human A2774 cells after 72 hrs by MTT assay; type: cell-based; conditions: a2774, 72 h; outline: as §1
[18] = molecular target: T1, Disintegrin and metalloproteinase domain-containing protein 17; test: Inhibition of ADAM17 in human A2774 cells assessed as inhibition of EGF-induced sALCAM release by ELISA; type: cell-based
[19] = system: MDA-MB-468; test: Cytotoxicity against human MDA-MB-468 cells after 72 hrs by MTT assay; type: cell-based; conditions: mda-mb-468, 72 h; outline: as §1
[20] = Cytotoxicity against human GI-CA-N cells after 72 hrs by MTT assay; type: cell-based; outline: as §1
[21] = molecular target: T1, Disintegrin and metalloproteinase domain-containing protein 17; test: Inhibition of ADAM17 in human MCF7 cells assessed as inhibition of EGF-induced sALCAM release by ELISA; type: cell-based
[22] = molecular target: T1, Disintegrin and metalloproteinase domain-containing protein 17; test: Inhibition of ADAM17 in human MDA-MB-468 cells assessed as inhibition of EGF-induced sALCAM release by ELISA; type: cell-based
[23] = molecular target: T1, Disintegrin and metalloproteinase domain-containing protein 17; test: Inhibition of ADAM17 in human GI-CA-N cells assessed as inhibition of constitutive sALCAM release by ELISA; type: cell-based
[24] = molecular target: T1, Disintegrin and metalloproteinase domain-containing protein 17; test: Inhibition of ADAM17 in human SKOV3 cells assessed as inhibition of constitutive sALCAM release by ELISA; type: cell-based, SK-OV-3
[25] = molecular target: T1, Disintegrin and metalloproteinase domain-containing protein 17; test: Inhibition of ADAM17 in human MCF7 cells assessed as inhibition of constitutive sALCAM release by ELISA; type: cell-based

72 kDa type IV collagenase, sequence (P08253 whole entry): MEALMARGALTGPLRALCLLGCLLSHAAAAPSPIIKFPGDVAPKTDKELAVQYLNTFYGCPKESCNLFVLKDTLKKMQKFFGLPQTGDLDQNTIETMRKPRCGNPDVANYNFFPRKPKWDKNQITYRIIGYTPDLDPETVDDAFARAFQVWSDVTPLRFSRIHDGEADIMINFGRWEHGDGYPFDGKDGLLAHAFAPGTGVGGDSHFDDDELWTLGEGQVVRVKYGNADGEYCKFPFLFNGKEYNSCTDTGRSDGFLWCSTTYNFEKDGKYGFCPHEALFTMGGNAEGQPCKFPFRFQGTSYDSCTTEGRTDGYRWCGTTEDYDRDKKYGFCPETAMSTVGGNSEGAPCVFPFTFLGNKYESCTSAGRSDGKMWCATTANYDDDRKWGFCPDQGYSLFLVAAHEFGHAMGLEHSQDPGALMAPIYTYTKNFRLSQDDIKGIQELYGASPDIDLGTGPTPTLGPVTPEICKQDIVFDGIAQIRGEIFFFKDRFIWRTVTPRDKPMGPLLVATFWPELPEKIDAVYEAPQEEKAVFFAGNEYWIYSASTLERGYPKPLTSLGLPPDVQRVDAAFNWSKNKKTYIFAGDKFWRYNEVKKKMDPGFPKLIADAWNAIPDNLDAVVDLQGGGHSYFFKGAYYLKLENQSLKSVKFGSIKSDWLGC
T1 sequence (P78536 whole entry, the tested form may be a part): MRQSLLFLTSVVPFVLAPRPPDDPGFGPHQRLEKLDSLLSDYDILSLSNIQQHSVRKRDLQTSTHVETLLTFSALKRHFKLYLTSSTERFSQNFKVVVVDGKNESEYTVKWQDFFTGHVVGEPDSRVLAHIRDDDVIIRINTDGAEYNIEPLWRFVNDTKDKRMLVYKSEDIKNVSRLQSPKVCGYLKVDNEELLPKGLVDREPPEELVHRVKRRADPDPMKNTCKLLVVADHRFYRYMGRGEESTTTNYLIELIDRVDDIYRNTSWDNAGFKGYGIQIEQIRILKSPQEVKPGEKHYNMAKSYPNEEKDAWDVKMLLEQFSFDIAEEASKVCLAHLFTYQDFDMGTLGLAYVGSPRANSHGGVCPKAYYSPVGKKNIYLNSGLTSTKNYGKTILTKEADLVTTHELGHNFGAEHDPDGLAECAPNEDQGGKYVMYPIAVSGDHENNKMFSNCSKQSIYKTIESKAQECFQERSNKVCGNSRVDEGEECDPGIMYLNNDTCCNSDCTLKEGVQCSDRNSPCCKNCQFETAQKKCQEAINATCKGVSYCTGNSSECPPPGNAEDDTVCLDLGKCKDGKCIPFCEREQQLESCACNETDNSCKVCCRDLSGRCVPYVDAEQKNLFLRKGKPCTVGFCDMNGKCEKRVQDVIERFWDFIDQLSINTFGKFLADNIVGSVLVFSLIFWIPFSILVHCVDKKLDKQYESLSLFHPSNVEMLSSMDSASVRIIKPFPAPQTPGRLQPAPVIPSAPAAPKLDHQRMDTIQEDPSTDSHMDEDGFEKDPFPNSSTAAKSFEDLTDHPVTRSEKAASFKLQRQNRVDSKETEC
Matrix metalloproteinase-9, sequence (P14780 whole entry, the tested form may be a part): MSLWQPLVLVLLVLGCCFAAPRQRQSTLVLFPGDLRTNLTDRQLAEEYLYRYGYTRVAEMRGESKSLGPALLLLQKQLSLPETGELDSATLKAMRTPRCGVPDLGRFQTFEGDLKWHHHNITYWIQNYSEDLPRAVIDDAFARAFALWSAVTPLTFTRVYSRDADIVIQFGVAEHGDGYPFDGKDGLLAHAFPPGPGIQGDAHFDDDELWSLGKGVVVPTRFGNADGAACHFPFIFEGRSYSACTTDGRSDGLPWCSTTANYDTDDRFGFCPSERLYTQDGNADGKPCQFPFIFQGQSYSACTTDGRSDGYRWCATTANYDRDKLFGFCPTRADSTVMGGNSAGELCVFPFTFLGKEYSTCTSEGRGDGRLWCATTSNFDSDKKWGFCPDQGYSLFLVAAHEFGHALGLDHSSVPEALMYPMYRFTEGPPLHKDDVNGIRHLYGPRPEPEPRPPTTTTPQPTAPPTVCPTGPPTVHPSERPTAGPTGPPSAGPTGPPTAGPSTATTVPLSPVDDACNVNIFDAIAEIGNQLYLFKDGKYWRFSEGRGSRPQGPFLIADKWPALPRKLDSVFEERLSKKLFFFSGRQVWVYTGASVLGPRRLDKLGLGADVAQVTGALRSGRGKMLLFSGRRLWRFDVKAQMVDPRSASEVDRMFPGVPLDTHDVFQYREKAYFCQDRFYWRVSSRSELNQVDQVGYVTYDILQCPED

| SMILES | IC50 [1] [nM] | inhibition [2] [%] | IC50 [3] [nM] | IC50 [4] [nM] | IC50 [5] [nM] | IC50 [6] [nM] | further results |
| --- | --- | --- | --- | --- | --- | --- | --- |
| CC(C)CN(CC(=O)NO)S(=O)(=O)c1ccc(-c2ccccc2)cc1 | 53000 | 14 | – | – | – | – | – |
| COc1ccc(S(=O)(=O)N(CC(C)C)[C@@H](C(=O)NO)C(C)C)cc1 | 1100 | 9 | 56 | 29 | 16 | 7.2 | – |
| CC#CCOc1ccc(S(=O)(=O)N(CC(C)C)[C@H](CCN2C(=O)c3ccccc3C2=O)C(=O)NO)cc1 | 59 | – | 400 | 21 | 29 | 13 | IC50 [7]: 2000 nM |
| CC(C)ON(CC(=O)NO)S(=O)(=O)c1ccc(-c2ccccc2)cc1 | 120000 | 0 | – | – | – | – | – |
| COc1ccc(S(=O)(=O)N(Cc2cccnc2)[C@@H](C(=O)NO)C(C)C)cc1.Cl [CGS-27023A] | 160 | 33 | – | – | – | – | IC50 [8]: 1100 nM; IC50 [9]: 380 nM; Activity [10]: Not Active; IC50 [11]: 18000 nM; Activity [12]: Not Active; IC50 [7]: 890 nM; IC50 [13]: 10000 nM; IC50 [14]: 110 nM; IC50 [15]: 1400 nM; IC50 [16]: 750 nM; Activity [17]: Not Active; IC50 [18]: 3200 nM; Activity [19]: Not Active; Activity [20]: Not Active; IC50 [21]: 3000 nM; IC50 [22]: 750 nM; IC50 [23]: 4400 nM; IC50 [24]: 13000 nM; IC50 [25]: 6900 nM |
| CC#CCOc1ccc(S(=O)(=O)N[C@H](CCNC(=O)OCc2ccccc2)C(=O)NO)cc1 | 1.6 | – | 1100 | 17 | 210 | 46 | IC50 [8]: 500 nM; IC50 [9]: 11 nM; Activity [10]: Not Active; IC50 [11]: 260 nM; Activity [12]: Not Active; IC50 [7]: 240 nM; IC50 [13]: 1100 nM; IC50 [14]: 3.2 nM; IC50 [15]: 420 nM; IC50 [16]: 53 nM; Activity [17]: Not Active; IC50 [18]: 890 nM; Activity [19]: Not Active; Activity [20]: Not Active; IC50 [21]: 420 nM; IC50 [22]: 110 nM; IC50 [23]: 90 nM; IC50 ([2]; A2774): 11 nM; IC50 [25]: 1600 nM |
| COc1ccc(S(=O)(=O)N(OC(C)C)[C@@H](C(=O)NO)C(C)C)cc1 | 10000 | 0 | 1100 | 190 | 240 | 170 | – |
| COc1ccc(S(=O)(=O)N(CC(=O)NO)OC(C)C)cc1 | 180000 | 0 | 110000 | 5000 | 9500 | 4100 | – |
| COc1ccc(S(=O)(=O)NCC(=O)NO)cc1 | – | 32 | – | – | 210 | – | – |
| O=C(NO)[C@@H](CCN1C(=O)c2ccccc2C1=O)NS(=O)(=O)c1ccc(Br)cc1 | 210 | – | 4 | 1.5 | 0.9 | 1.1 | – |
| O=C(CNS(=O)(=O)c1ccc(Br)cc1)NO | 3900 | 13 | 270 | 40 | 360 | 290 | – |
| O=C(CNS(=O)(=O)c1ccc(-c2ccccc2)cc1)NO | 2400 | 35 | – | – | – | – | – |
| CC(=O)NCC[C@@H](NS(=O)(=O)c1ccc(Br)cc1)C(=O)NO | 110 | – | 1500 | 190 | 300 | 190 | IC50 [7]: 2300 nM |
| O=C(NO)[C@@H](CCN1C(=O)c2ccccc2C1=O)NS(=O)(=O)c1ccc(-c2ccccc2C(F)(F)F)cc1 | 44000 | – | 5000 | 390 | 1800 | 430 | – |
| CC(=O)NCC[C@@H](NS(=O)(=O)c1ccc(-c2ccccc2)cc1)C(=O)NO | 300 | – | 196 | 0.7 | 34 | 8.6 | – |
| COc1ccc(S(=O)(=O)N(CC(=O)NO)CC(C)C)cc1 | 2300 | 26 | – | 13 | 13 | 4.8 | – |
